Assay outcomes: PubChem BioAssay, several laboratories
Dynein cargo inh = dynein cargo transport inhibition; 3617.4 mouse cells, GR-EGFP nuclear translocation imaging; test concentration mostly 20 µM; stimulated with dexamethasone, 1 µM; active compounds read low; z-score, hits read low; 0.47% of 220,000 active; AID 1381;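 active = plate z-score of nuclear minus cytoplasmic receptor signal below a set negative limit, without overly bright fluorescence or cell loss, cut at about -3.5 in these data, passing the limit was not always enough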;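 also: z-score of nuclear minus cytoplasmic ring GR-EGFP intensity difference per well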
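Buffer or medium – tet-free medium with charcoal-stripped serum · Signal – automated 10x imaging of fixed Hoechst-stained cells · Also added – dexamethasone agonist, 1.0 µM final, for 30 min · Incubation – induction 48 h, compound 1 h, agonist 30 min · Read-out – GR-EGFP nuclear translocation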
L929 necroptosis = L929 zVAD cell death inhibition; L929 zVAD necroptosis rescue, ATP luminescence, 24 h; with zVAD 60 µM; 0.38% of 220,000 active; viability rescue, % at 10 µM;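 active = activation, scaled between plate controls, above about 75%, limit read from the data; inactive = activation under that limit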
HSV replic up = increases HSV replication in cells; maximum fold increase; 0.005% of 220,000 active; HSV replication augmentation in cells, fold increase; in the data active = maximum fold increase above about 1.5; inconclusive = no clear call, values can overlap the other calls; tested in PC3 cells
Furin inhibitor = inhibitors of human furin | inhibition, % at 20 µM or 30 µM | purified furin, fluorogenic substrate cleavage | 0.061% of 220,000 active; in the data active = inhibition above about 25%
Target sequence (P09958 108-714 limits assumed): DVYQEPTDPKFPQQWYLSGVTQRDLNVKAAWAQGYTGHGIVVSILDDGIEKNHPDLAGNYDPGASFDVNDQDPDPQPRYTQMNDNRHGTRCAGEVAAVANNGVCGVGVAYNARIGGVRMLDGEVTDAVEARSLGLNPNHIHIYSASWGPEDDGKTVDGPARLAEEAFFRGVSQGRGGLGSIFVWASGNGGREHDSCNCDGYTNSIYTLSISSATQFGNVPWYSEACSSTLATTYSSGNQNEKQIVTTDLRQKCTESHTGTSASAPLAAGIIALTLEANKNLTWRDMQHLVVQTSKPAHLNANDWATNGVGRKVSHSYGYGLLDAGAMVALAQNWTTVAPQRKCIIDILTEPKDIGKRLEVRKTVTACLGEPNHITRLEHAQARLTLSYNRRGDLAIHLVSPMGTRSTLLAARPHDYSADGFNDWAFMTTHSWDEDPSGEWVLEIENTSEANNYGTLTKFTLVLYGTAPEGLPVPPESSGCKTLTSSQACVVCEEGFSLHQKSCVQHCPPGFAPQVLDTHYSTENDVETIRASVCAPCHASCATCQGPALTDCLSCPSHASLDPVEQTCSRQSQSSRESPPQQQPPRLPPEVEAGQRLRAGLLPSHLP
TNF necrop inh = TNF-alpha cell death inhibition in Jurkat FADD-/- cells. Jurkat FADD-/- TNF necroptosis rescue, ATP luminescence, 24 h; 0 = TNF only, 100 = no-TNF cells. activation (protection from cell death), % at 10 µM. 0.068% of 220,000 active;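 active = activation, meaning protection from cell death, of at least 50% relative to plate controls; inactive = activation below 50%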;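 also: necroptosis triggered by 40 ng/mL TNF-alpha added together with compound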
Autophagy HCS = alters autophagy in cells; MEF GFP-LC3 puncta imaging; test concentration mostly 10 µM; calls only at 10 µM (by protocol); 0.98% of 190,000 active; AID 463193;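 active = percentage of spot-positive cells more than 3 SD above its plate mean, without a fluorescence outlier flag or 80% toxicity; inconclusive = no clear call, values can overlap the other calls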
Of the large screens only hits and unclear results are named; the others gave an inactive call. Only some compounds are listed: those with a hit (about 1.8% of all), similar ones and a draw of the others.

CC1C(=O)OC(c2ccc(Br)cc2)C(C)(C)C1=O (stereo not given)	none (no result: Autophagy HCS)
CCOC(=O)C1=C(c2ccccc2)O/C(=C(\C(=O)OC)C(F)(F)F)S1	none
CCN(CC)CCN1C(=O)C(O)=C(C(=O)c2ccc(C)o2)C1c1ccccn1 (stereo not given)	Autophagy HCS active
CN1CCN(S(=O)(=O)c2cc([N+](=O)[O-])ccc2N/N=C/c2ccc(Cl)cc2)CC1	none
CC(NC(=O)c1ccc(Br)cc1Br)c1ccccc1 (stereo not given)	none
CCOc1ccc2[nH]c(=O)c(C(c3nnnn3C3CCCCC3)N3CCN(C)CC3)cc2c1 (stereo not given)	Autophagy HCS active (no result: HSV replic up)
C=CCN(C(=O)C1=NN(C2CCS(=O)(=O)C2)C(=O)CC1)c1nc(-c2ccc([N+](=O)[O-])cc2)cs1 (stereo not given)	Autophagy HCS active
COc1ccc(Cn2c3ccc(OC)cc3c3nc4ccccc4nc32)cc1	Autophagy HCS active
CCc1nnc(NC(=O)CSc2nc3cc4c(cc3cc2CC)OCCO4)s1	Autophagy HCS active
CC(=O)OC1COC(OC2C(O)C(C)OC(OC3C(OC4CCC5(C)C(CCC6(C)C5CC=C5C7CC(C)(C)CCC7(C(=O)O)CCC56C)C4(C)CO)OCC(O)C3O)C2O)C(O)C1OC(C)=O (stereo not given)	Dynein cargo inh -5.3
O=C(CSCc1ccc(Cl)cc1)Nc1ccc(-c2nnc(-c3ccccc3)o2)cc1	Autophagy HCS active
O=[N+]([O-])c1ccc(N/N=C/c2c[nH]c3ccccc23)c(S(=O)(=O)Nc2ccc(Cl)cc2)c1	Autophagy HCS active (no result: HSV replic up)
COc1ccc(C(=O)Cc2cc(OC)c(OC)cc2C(=O)c2ccccc2F)cc1OC	none
C/C(=N\NC(=O)CC1(C)OCCO1)c1cccs1	Autophagy HCS active
O=C(Oc1ccc(-c2cnc3ccccc3n2)cc1)c1ccco1	L929 necroptosis 79
Brc1ccc(-c2noc3c2-c2nc(-c4ccccc4)sc2CC3)cc1	none (no result: Dynein cargo inh, L929 necroptosis, Furin inhibitor, TNF necrop inh, Autophagy HCS)
CCOC(=O)c1c(C)[nH]c(C(=O)OCC(=O)Nc2cc(C)ccc2OC)c1C	Autophagy HCS active (no result: HSV replic up)
CCOc1ccc2nc(NC(=O)CCn3cccc3)sc2c1	L929 necroptosis 85
COC(=O)CN(C#N)c1nc(NC(C)C)nc(NC(C)C)n1	none
O=C(Cc1ccc(Cl)cc1)Nc1ccc(-c2nnc(-c3ccco3)o2)cc1	none
Cc1ccc(S(=O)(=O)/N=C(/Nc2nc(C)cc(C)n2)N2CCOCC2)cc1	none
CCOC(=O)C1=c2/c(=C/c3ccncc3)c(N)c(C(=O)OC)n2C(=O)C(c2ccncc2)S1 (stereo not given)	none
O=[N+]([O-])c1ccc(Oc2cccc(Br)c2)c2ccncc12	Autophagy HCS active
CCc1cc(C(=O)OC)c(NC(=O)CC2Nc3cc(C)c(C)cc3NC2=O)s1 (stereo not given)	Autophagy HCS active
Cc1ccccc1-c1oc(C)c(C)[n+]1[O-]	none
CC(=O)C1=C(C)NC(SCC(=O)c2ccc(Cl)c(Cl)c2)=C(C#N)C1c1ccco1 (stereo not given)	Autophagy HCS active
C=CCn1c(SCC(=O)N2CCc3ccccc3C2)nnc1-c1ccncc1	none
NC(C(=O)O)C(c1ccccc1)C(F)F (stereo not given)	none (no result: Autophagy HCS)
COc1ccc(Nc2ccc3c(c2)=NC2(CCCCC2)[N+]=3[O-])cc1	Autophagy HCS active
CCc1cc2cc3c(cc2nc1SCC(=O)Nc1nnc(C)s1)OCCO3	none
COc1ccc(-n2c(Cc3cccn3C)nnc2SCC(=O)NCc2ccc(F)cc2)cc1	none
O=C(CN1C(=O)C2C3C=CC(C3)C2C1=O)NCc1ccc2c(c1)OCO2 (stereo not given)	Furin inhibitor 27
CCc1ccc(C(=O)CN2CCSC2=N)cc1	none
Cc1nc(SCc2c(F)cccc2Cl)n[nH]1	none
O=C(Nc1ccccc1Cl)ON=C1c2ccccc2-c2ccccc21	none
O=C1NC2(CCN(Cc3ccccc3)CC2)Oc2ccccc21	none
CC(O)c1nc2ccc(C(=O)O)cc2[nH]1 (stereo not given)	none (no result: Autophagy HCS)
CCn1c(SCC(=O)NCc2ccccc2)nnc1-c1c[nH]c2ccccc12	none
CC1CCN(CCCNC(=O)c2ccc3c(=O)n(Cc4ccc(Cl)cc4)c(=S)[nH]c3c2)CC1	Autophagy HCS active
CC(C)C(=O)N1CCN(c2ccc(NC(=O)c3ccc([N+](=O)[O-])o3)cc2)CC1	Autophagy HCS active
CCCN1C(=O)/C(=C/c2ccc(N3CCCC3)c(C)c2)NC1=S	HSV replic up inconclusive, Autophagy HCS active
CCCc1nc2oc3ccccc3c(=O)c2c(=O)n1CCCOC	none (no result: Autophagy HCS)
CCC1CCCCN1C(=O)c1ccc(OC2CCN(C(=O)C3CC3)CC2)cc1 (stereo not given)	none
CC(=C/C(=O)O)/C=C/c1ccc([N+](=O)[O-])cc1	none
COc1ccccc1NC(=O)C1=C(C)NC(SCC(=O)c2ccc(C)cc2)=C(C#N)C1c1ccco1 (stereo not given)	Autophagy HCS active (no result: HSV replic up)
COc1ccc(C(=O)OC2CCN(C)CC2)cc1	none
CCn1ncc(C2=NOC(C(=O)Nc3cnn(C45CC6CC(CC(C6)C4)C5)c3)C2)c1C (stereo not given)	L929 necroptosis 87.3
CCOC(=O)Cc1csc(NC(=O)COc2cc(C)cc(C)c2)n1	none
CCCCN(CCCNC(=O)CN1C(=O)COc2ccccc21)c1ccccc1	Autophagy HCS active
CCc1ccc(/C=C2/C(=O)N(c3ccccc3)C(=S)N2CC(=O)OC)s1	Autophagy HCS active
COC(=O)c1ccc(/C=N/OCC(=O)NC2CCCCCCC2)cc1	L929 necroptosis 78
CCN1C(=O)/C(=C2\C=Cc3cc(C)ccc3N2CC)OC1=S	Autophagy HCS active
O=C(/C=C/c1ccccc1Cl)NC(=S)Nc1ccccc1C(=O)NC1CCCCC1	none
CN(C1=NS(=O)(=O)c2ccccc21)c1ccc(OC(=O)c2ccncc2)cc1	none
Cc1cc2ncn(S(=O)(=O)N3CCOCC3)c2cc1C	Furin inhibitor 26.5
O=C1CN(C(=O)COc2cccc(F)c2)c2ccccc2N1	none
CC(C)c1ccccc1NC(=O)COC(=O)c1c2c(nc3ccccc13)CCN(Cc1ccccc1)C2	Autophagy HCS active
CCCCn1c(=N)n(CC(=O)c2ccc([N+](=O)[O-])cc2)c2ccccc21	Autophagy HCS active
Cn1cc(C(=O)Nc2ccc(Cl)cc2)c(C(F)(F)F)n1	Autophagy HCS active
O=C(CC1(O)C(=O)N(C/C=C/c2ccccc2)c2ccccc21)c1ccccn1 (stereo not given)	Autophagy HCS active
CCN1C(=O)/C(=C2/C=Cc3ccccc3N2C)OC1=S	none
O=C1C(=O)c2ccc(-c3ccccc3)cc2-c2ccccc21	Autophagy HCS active
COc1ccccc1C1c2[nH]c3ccccc3c2CCN1Cc1ccc(NC(C)=O)s1 (stereo not given)	none (no result: Autophagy HCS)
O=C(CSCc1c(F)cccc1Cl)Nc1ccccc1C(=O)N1CCOCC1	none
Cc1cc(N2CCCC2)ccc1/C=C1/C(=O)N(C)C(=S)N1C	none (no result: HSV replic up)
